Compounds with a hit are over-represented: about 3.7% of the library has one in this group of screens.
hERG protect = shields human hERG channel from block by proarrhythmic agents | hit rate 0.51% among 310,000 | Q12809 | activation (rescue from dofetilide block), less the hit threshold, % at 10 µM | CHO-hERG, FluxOR thallium flux, dofetilide IC70 present;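 active = activation above the mean of controls blocked by dofetilide plus 5 SD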;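 note: thallium influx through hERG after potassium depolarization seen as dye fluorescence rise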
KCNQ1 block = blocks the human KCNQ1 potassium channel | P51787 | CHO-K1 KCNQ1, FluxOR thallium flux fluorescence; stronger effect = higher value | B-score at 10 µM | hit rate 1.3% among 310,000 | AID 2642;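 active = compounds whose thallium flux B-score, printed positive for inhibition, exceeds three library SD while starting fluorescence stays within three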;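 note: channel opened by potassium depolarization with thallium stimulus after 20 min compound exposure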
Kir21 inh = blocks the mouse Kir2.1 inward-rectifier potassium channel; P35561; HEK293-Kir2.1, FluxOR thallium flux fluorescence; stronger effect = lower value; B-score at 10 µM; hit rate 0.85% among 310,000; AID 1672;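 active = fluorescence ratio B-score at or below minus 3 SD of library scores, with starting-brightness B-score within 2 SD, cut at about -4.2 in these data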;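 note: channel flux triggered by added potassium and thallium sulfate stimulus; B-score of peak minus minimum fluorescence over baseline after thallium stimulus; more negative B-score means stronger Kir2.1 block with less thallium influx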
KCNK9 inh = human KCNK9 channel inhibition. Q9NPC2. HEK293 KCNK9, FluxOR thallium flux fluorescence; stronger effect = lower value. B-score at 10 µM. hit rate 1.2% among 310,000. AID 488922;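 active = ratio B-score over 3 SD below the library mean, with starting fluorescence within 5 SD of its mean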;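 note: negative B-score means less thallium flux so channel inhibition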
KCNQ1 pot = human KCNQ1 channel potentiation or activation; P51787; CHO-K1 KCNQ1, thallium flux FluxOR fluorescence; stronger effect = higher value; B-score at 10 µM; hit rate 0.35% among 310,000; AID 2648;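 active = fluorescence ratio B-score, a plate-corrected score, at least three library SD, with initial intensity B-score within 5 SD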
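Assay system: CHO-K1 cells stably expressing KCNQ1. Medium: assay buffer for compound exposure, DMSO matched across wells. Timing: 37 °C overnight plating, 90-min dark dye load, 20-min compound pretreatment. Signal: kinetic FluxOR fluorescence, 10 s baseline plus 110 s post-stimulus.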
KCNK3 inh = human KCNK3 channel inhibition, primary screen. O14649. CHO-KCNK3 thallium flux, FluxOR fluorescence; stronger effect = lower value. B-score at 10 µM. hit rate 0.84% among 340,000. AID 602410;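 active = B-score under library mean minus 4 SD, starting fluorescence ratio at most library mean plus 5 SD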;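 note: more negative B-score means stronger inhibition of thallium flux through KCNK3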
Target sequence (O14649 whole entry, looked up): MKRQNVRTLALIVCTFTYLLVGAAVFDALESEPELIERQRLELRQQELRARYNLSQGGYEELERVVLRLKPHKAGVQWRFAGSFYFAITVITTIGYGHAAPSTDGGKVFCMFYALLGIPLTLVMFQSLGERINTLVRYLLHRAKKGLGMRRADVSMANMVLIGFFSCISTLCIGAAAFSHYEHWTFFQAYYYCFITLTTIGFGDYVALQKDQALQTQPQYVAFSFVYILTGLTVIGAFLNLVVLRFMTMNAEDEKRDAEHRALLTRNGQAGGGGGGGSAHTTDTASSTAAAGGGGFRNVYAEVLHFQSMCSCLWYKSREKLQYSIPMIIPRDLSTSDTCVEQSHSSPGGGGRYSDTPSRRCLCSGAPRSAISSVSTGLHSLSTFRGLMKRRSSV
Of the large screens only hits and unclear results are named; the others gave an inactive call.

COc1ccccc1C(=O)Nc1ccc(C(=O)Nc2ccccc2C(=O)O)cc1	none
O=S(=O)(c1ccc(F)c(F)c1)N1CCN(c2ccccn2)CC1	none
Cc1nn(-c2ccccc2)c2nc(C(Cl)(Cl)Cl)[nH]c(=O)c12	KCNQ1 pot 12
O=C(Nc1ccc2[nH]c(=S)sc2c1)Nc1ccccc1F	hERG protect 11, KCNQ1 pot 15
CCC(=O)Nc1cccc(-c2nnc(-c3ccccc3)o2)c1	none
O=C1CCN(Cc2ccc(Br)cc2)CCN1[C@H](CO)Cc1ccccc1	none
CCOC(=O)c1c(NC(=O)CSc2nnnn2CC)sc(C)c1C	KCNK9 inh -7.7
O=C1CCCN2N=C(SCC(=O)Nc3cccc(F)c3)SC2=N1	none
COCCn1c(SCc2ccc(F)cc2)nc2c1c(=O)[nH]c(=O)n2C	none
CCCCOC(=O)Nc1nnc(Cc2ccc(Cl)cc2)s1	none
O=C(Nc1ccc(C(=O)O)cc1)Nc1cccc([N+](=O)[O-])c1	KCNQ1 block 7
CC(=O)OCCNc1cc(Sc2nc3ccccc3[nH]2)c2nonc2c1[N+](=O)[O-]	KCNQ1 block 7, Kir21 inh -4.5, KCNK9 inh -8.1
CCN(CC)CC(=O)Nc1sc(C)c(C)c1C(=O)c1ccc(C)cc1	KCNQ1 block 6
Cc1nnc(SCc2cc(=O)oc3cc(O)ccc23)n1Cc1ccccc1	hERG protect 11
CCc1nc2sc3c(c2c(=S)[nH]1)CC(C)(C)OC3	none
O=C(N/N=C/c1ccccc1C(=O)O)c1ccccc1Br	hERG protect 4.9
O=C(NC(=S)Nc1cccc(Cl)c1N1CCOCC1)c1cccs1	hERG protect 17.5
O=c1c2c3c(sc2[nH]c(=S)n1Cc1ccco1)CCC3	hERG protect 11, KCNQ1 pot 15
O=C1NC(=O)C(=Cc2ccccc2[N+](=O)[O-])S1	none (no result: hERG protect, KCNQ1 block, Kir21 inh, KCNK9 inh, KCNQ1 pot)
c1coc(CN(Cc2cccs2)Cc2nnnn2C2CCCCC2)c1	none
Oc1ccc(/C=N/N(c2ccccc2)c2ccccc2)c(O)c1O	none
O=C(O)c1ccc(Nc2nc3ccccc3nc2NS(=O)(=O)c2ccc(F)cc2)cc1	none
CCc1c(-c2n[nH]c(=S)n2Cc2ccccc2)csc1C	Kir21 inh -9.3
CC1CCCCC1NCC#CCOc1ccc(Cl)cc1 (configuration not stated)	Kir21 inh -5
Cc1ccc(NC(=O)C(=O)NCC2CCCN2S(=O)(=O)c2cccs2)c(C)c1 (configuration not stated)	none
O=C(Nc1ccncc1)C1CCN(S(=O)(=O)c2c(Cl)cccc2Cl)CC1	KCNK9 inh -6.99
COc1ccc(NC(=O)C2CCCN(c3nn4c(=O)cc(C)nc4s3)C2)c(OC)c1 (configuration not stated)	none
CC(C)(C)c1ccccc1OCCCCCn1ccnc1	Kir21 inh -7.37
O=[N+]([O-])c1cccc(S(=O)(=O)NCCCn2ccnc2)c1	none
O=C(c1ccco1)N1CCN=C1SCc1ccc(F)cc1	KCNQ1 pot 39
CCOP(=O)(OCC)C(NC(=O)Nc1ccccc1)c1ccccc1 (configuration not stated)	none
O=C(N/N=C/c1cn(-c2ccccc2)nc1-c1ccc(F)cc1)c1ccc(Br)o1	KCNK3 inh -8.7
COc1ccc(OC)c(/C=C/C(=O)OCC(=O)Nc2nnc(-c3ccccc3)o2)c1	none (no result: hERG protect, KCNQ1 block, Kir21 inh, KCNK9 inh, KCNQ1 pot)
COc1ccccc1OCCNc1cc(N2CCCCC2)ccc1[N+](=O)[O-]	KCNQ1 block 6, KCNK9 inh -6.8
CN(c1ccccc1)S(=O)(=O)c1ccc(Cl)c(C(=O)OCC(=O)c2c(N)n(C)c(=O)n(C)c2=O)c1	none (no result: hERG protect, KCNQ1 block, Kir21 inh, KCNK9 inh, KCNQ1 pot)
CC(=O)c1cccc(NC(=O)C(=O)Nc2cccc3ccccc23)c1	hERG protect 5.2
CNC(=O)c1sc(N2N=C3/C(=C/c4ccccc4)CCCC3C2c2ccccc2)nc1C (configuration not stated)	KCNK9 inh -8.7
COc1ccc(OCC(=O)NNC(=O)c2ccccc2OCc2c(C)noc2C)cc1	KCNK9 inh -7.48
COc1ccc(-c2nc3ccccc3c(=O)n2CCCN2CCOCC2)cc1	none
CCCSC(=S)c1c(C)[nH]n(-c2ccccc2)c1=O	hERG protect 27, KCNQ1 pot 16
COc1ccc(-n2c(NC(=O)c3ccc(Br)o3)c(C#N)c3nc4ccccc4nc32)cc1	KCNQ1 block 7 (no result: KCNK3 inh)
CCCCN1C(=O)/C(=C/C=C2\N(C)c3ccccc3C2(C)C)SC1=S	KCNQ1 block 11 (no result: KCNK3 inh)
CC1CC2=C(NC(=S)NC2c2cccc(F)c2)/C(=C/c2cccc(F)c2)C1 (configuration not stated)	none
CC(=N\NC(=O)c1ccc([N+](=O)[O-])cc1)/C(=N/O)C(=O)Nc1ccccc1	KCNQ1 block 6
Cc1cc(C(=O)Cn2cnc3ccc(Cl)cc3c2=O)c(C)n1C1CC1	none (no result: hERG protect, KCNQ1 block, Kir21 inh, KCNK9 inh, KCNQ1 pot)
O=C(CNC(=O)c1ccccc1)NCc1ccc(Cl)cc1	hERG protect 28, KCNQ1 pot 18
Cc1ccc(NC(=O)CCc2nnc3ccc(N4CCC5(CC4)OCCO5)nn23)cc1F	none
Cc1c(Nc2ncccc2C(=O)O)cccc1C(F)(F)F	none
CNC[C@@H](CC1CCCCC1)NC[C@H](CC(C)C)NCCc1cccc(C(F)(F)F)c1	KCNQ1 block 9, Kir21 inh -8.8
O=[N+]([O-])c1ccc(O)c(C=Nc2ccc3c(c2)OCCO3)c1	none
COCCCn1c(=S)[nH]c2ncccc2c1=O	none
O=Cc1ccc(Sc2ncccn2)o1	none (no result: hERG protect, KCNQ1 block, Kir21 inh, KCNK9 inh, KCNQ1 pot)
CCN(CC)c1ccc(C=C(c2nnnn2-c2ccc(C)cc2)c2nnnn2-c2ccc(C)cc2)cc1	none
CC1=CC(=C2C=CC(=O)C=C2)C=C(C)N1C	none (no result: KCNK3 inh)
CC1CCc2nc3ccccc3c(C(=O)OCC(=O)N3CCc4ccccc43)c2C1 (configuration not stated)	none
COc1cc(CNCCCN2CCOCC2)cc(Br)c1OCc1ccc(Cl)cc1	Kir21 inh -8.2
CC(=O)Nc1cccc(-c2nc3ccccc3[nH]2)c1	none
Cc1ccc(C)n1-c1sc2c(c1C#N)CCC(C)C2 (configuration not stated)	KCNK9 inh -7.38
O=C(CNC(=O)Cc1cccc2ccccc12)NCc1ccc(F)cc1	Kir21 inh -5.2
CSc1nc(Cl)c(Cc2ccc(OC(C)C)cc2)c(N2CCOCC2)n1	KCNQ1 block 7, KCNK9 inh -7.5
Cn1nc(-c2ccc(Cl)cc2)nc2c(=O)n(C)c(=O)nc1-2	KCNQ1 pot 9 (no result: KCNK3 inh)
CCOc1ccc(C(O)(c2ccccc2OC)C(CN2CCCC2)c2ccccc2)cc1 (configuration not stated)	KCNQ1 block 11
